Here are results for two compounds from ChEMBL document CHEMBL2401625, “Synthesis and evaluation of pharmacological properties of some new xanthone derivatives with piperazine moiety” (Bioorg Med Chem Lett, 2013).

Activity calls are given as the source filed them. No cut-off for these calls is given here.

Data set [1] relates to Rattus norvegicus. As to the kind of experiment: Anticonvulsant activity in Sprague-Dawley rat assessed as protection against maximal electroshock-induced seizures at 30 mg/kg, po after 0.5 hrs. The data set is classed as functional, organism-based. Details: dose 30 mg/kg. In a few lines: (§1)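 Rats dosed orally at 30 mg/kg and tested in MES at several time points after dosing. Protection means seizures were prevented. Result is recorded as number of animals protected over number tested.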
For orientation: In the maximal electroshock model the usual endpoint is tonic extension of the hind limbs.

For data set [2], the system named is Mus musculus. Description: Anticonvulsant activity in CF1 mouse assessed as protection against subcutaneous metrazole-induced seizures at 30 mg/kg, ip after 0.5 hrs. The data set is classed as functional, organism-based. Details: dose 30 mg/kg. Put shortly:
(§2)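 Mice given compound i.p. at 30, 100 or 300 mg/kg and tested 0.5 or 4 h after dosing. Seizures were induced by maximal electroshock (MES) or subcutaneous metrazole (ScMet). Prevention of seizures counts as protection. Result is recorded as number of animals protected over number tested.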

Data set [3] deals with Mus musculus. Description: Anticonvulsant activity in CF1 mouse assessed as protection against maximal electroshock-induced seizures at 300 mg/kg, ip after 4 hrs. The data set is classed as functional, organism-based. Details: dose 300 mg/kg. Put shortly: as §2
The test system of data set [4] is Mus musculus. As to the kind of experiment: Anticonvulsant activity in CF1 mouse assessed as protection against subcutaneous metrazole-induced seizures at 300 mg/kg, ip after 0.5 hrs. The data set is classed as functional, organism-based. Details: dose 300 mg/kg. In a few lines: as §2
The subject of data set [5] is Rattus norvegicus. Description: Anticonvulsant activity in Sprague-Dawley rat assessed as protection against maximal electroshock-induced seizures at 30 mg/kg, po after 2 hrs. The data set is classed as functional, organism-based. Details: dose 30 mg/kg. In a few lines:
as §1

The subject of data set [6] is Mus musculus. Description: Anticonvulsant activity in CF1 mouse assessed as protection against subcutaneous metrazole-induced seizures at 100 mg/kg, ip after 4 hrs. The data set is classed as functional, organism-based. Further details: dose 100 mg/kg. Put shortly: as §2
Data set [7] has as its system Mus musculus. As to the kind of experiment: Anticonvulsant activity in CF1 mouse assessed as protection against maximal electroshock-induced seizures at 100 mg/kg, ip after 4 hrs. The data set is classed as functional, organism-based. Further details: dose 100 mg/kg. Put shortly: as §2
Data set [8] relates to Rattus norvegicus. Description: Anticonvulsant activity in Sprague-Dawley rat assessed as protection against maximal electroshock-induced seizures at 30 mg/kg, po after 1 hr. The data set is classed as functional, organism-based. Details: dose 30 mg/kg. In a few lines: as §1
Data set [9] deals with Rattus norvegicus. As to the kind of experiment: Anticonvulsant activity in Sprague-Dawley rat assessed as protection against maximal electroshock-induced seizures at 30 mg/kg, po after 0.25 hrs. The data set is classed as functional, organism-based. Details: dose 30 mg/kg. Put shortly:
as §1

For data set [10], the system named is Mus musculus. As to the kind of experiment: Anticonvulsant activity in CF1 mouse assessed as protection against subcutaneous metrazole-induced seizures at 100 mg/kg, ip after 0.5 hrs. The data set is classed as functional, organism-based. Further details: dose 100 mg/kg. In a few lines:
as §2

Data set [11] concerns Mus musculus. Description: Anticonvulsant activity in CF1 mouse assessed as protection against subcutaneous metrazole-induced seizures at 300 mg/kg, ip after 4 hrs. The data set is classed as functional, organism-based. Further details: dose 300 mg/kg. Put shortly:
as §2

Data set [12] concerns Mus musculus. Description: Anticonvulsant activity in CF1 mouse assessed as protection against maximal electroshock-induced seizures at 30 mg/kg, ip after 4 hrs. Details: dose 30 mg/kg. The data set is classed as functional, organism-based. Put shortly: as §2
In data set [13] the test system is Mus musculus. As to the kind of experiment: Anticonvulsant activity in CF1 mouse assessed as protection against maximal electroshock-induced seizures at 30 mg/kg, ip after 0.5 hrs. The data set is classed as functional, organism-based. Details: dose 30 mg/kg. Put shortly: as §2
Data set [14] is filed under the species Rattus norvegicus. Description: Displacement of [3H]CGP-12177 from beta1-adrenergic receptor in rat cerebral cortex at 50 uM after 60 mins by scintillation counting. The data set is classed as tissue-based.
Data set [15] deals with Mus musculus. Description: Anticonvulsant activity in CF1 mouse assessed as protection against subcutaneous metrazole-induced seizures at 30 mg/kg, ip after 4 hrs. The data set is classed as functional, organism-based. Details: dose 30 mg/kg. In a few lines: as §2
In data set [16] the test system is Mus musculus. As to the kind of experiment: Neurotoxicity in CF1 mouse assessed as minimal motor impairment at 300 mg/kg, ip after 0.5 hrs by rotorod test. The data set is classed as toxicity, organism-based. Further details: dose 300 mg/kg, route intraperitoneal. As to conditions: in vivo. In a few lines:
(§3)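 Rotarod neurotoxicity screen in mice dosed i.p. at 30, 100 or 300 mg/kg, read 0.5 or 4 h after dosing. The animal must stay on a rod rotating at 6 rpm without falling, measured 3 times within 1 min. A fall counts as minimal motor impairment. Result is recorded as impaired animals over animals used.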
Background: The rotarod test checks motor coordination on a turning rod.

Data set [17] deals with Rattus norvegicus. Description: Anticonvulsant activity in po dosed Sprague-Dawley rat assessed as protection against maximal electroshock-induced seizures after 4 hrs. The data set is classed as functional. Put shortly: (§4)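 Quantitative oral assay in rats, run at a time to peak effect of 4 h. ED50 is the dose protecting 50% of animals against MES or ScMet seizures, with 95% confidence interval. TD50 is the dose giving neurotoxicity in 50% of animals. PI = TD50/ED50.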

Data set [18] concerns Rattus norvegicus. Description: Neurotoxicity in Sprague-Dawley rat assessed as minimal motor impairment at 30 mg/kg, po after 0.25 hrs by rotorod test. To be noted: in vivo.
The test system of data set [19] is Mus musculus. Description: Neurotoxicity in CF1 mouse assessed as minimal motor impairment at 100 mg/kg, ip after 4 hrs by rotorod test. The data set is classed as toxicity, organism-based. Details: dose 100 mg/kg, route intraperitoneal. To be noted: in vivo. In a few lines: as §3
Data set [20] in a line: Neurotoxicity in po dosed Sprague-Dawley rat assessed as minimal motor impairment by rotorod test. The data set is classed as toxicity, organism-based. To be noted: in vivo.
Data set [21] has as its system Rattus norvegicus. As to the kind of experiment: Neurotoxicity in Sprague-Dawley rat assessed as minimal motor impairment at 30 mg/kg, po after 0.5 hrs by rotorod test. To be noted: in vivo.
Data set [22] has as its system Rattus norvegicus. As to the kind of experiment: Neurotoxicity in Sprague-Dawley rat assessed as minimal motor impairment at 30 mg/kg, po after 4 hrs by rotorod test. As to conditions: in vivo.
Data set [23] has as its system Rattus norvegicus. Description: Neurotoxicity in Sprague-Dawley rat assessed as minimal motor impairment at 30 mg/kg, po after 1 hr by rotorod test. To be noted: in vivo.
Data set [24] concerns Rattus norvegicus. Description: Anticonvulsant activity in po dosed Sprague-Dawley rat assessed as protection against subcutaneous metrazole-induced seizures after 4 hrs. The data set is classed as functional. Put shortly:
as §4

For data set [25], the system named is Mus musculus. Description: Neurotoxicity in CF1 mouse assessed as minimal motor impairment at 300 mg/kg, ip after 4 hrs by rotorod test. To be noted: in vivo. Details: dose 300 mg/kg, route intraperitoneal. The data set is classed as toxicity, organism-based. In a few lines: as §3
Data set [26] deals with Mus musculus. As to the kind of experiment: Neurotoxicity in CF1 mouse assessed as minimal motor impairment at 30 mg/kg, ip after 0.5 hrs by rotorod test. The data set is classed as toxicity, organism-based. Details: dose 30 mg/kg, route intraperitoneal. As to conditions: in vivo. In a few lines:
as §3

Data set [27] concerns Mus musculus. Description: Neurotoxicity in CF1 mouse assessed as minimal motor impairment at 100 mg/kg, ip after 0.5 hrs by rotorod test. To be noted: in vivo. The data set is classed as toxicity, organism-based. Further details: dose 100 mg/kg, route intraperitoneal. Put shortly:
as §3

In data set [28] the test system is Rattus norvegicus. Description: Neurotoxicity in Sprague-Dawley rat assessed as minimal motor impairment at 30 mg/kg, po after 2 hrs by rotorod test. As to conditions: in vivo.
The test system of data set [29] is Rattus norvegicus. As to the kind of experiment: Protective index, ratio of TD50 for po dosed Sprague-Dawley rat assessed as minimal motor impairment by rotorod test to ED50 for po dosed Sprague-Dawley rat assessed as protection against maximal electroshock-induced seizures. The data set is classed as functional. In a few lines:
as §4

Data set [30] deals with Mus musculus. Description: Neurotoxicity in CF1 mouse assessed as minimal motor impairment at 30 mg/kg, ip after 4 hrs by rotorod test. The data set is classed as toxicity, organism-based. Details: dose 30 mg/kg, route intraperitoneal. As to conditions: in vivo. In a few lines: as §3

As to `COc1ccc2c(=O)c3cc(CN4CCN(C)CC4)ccc3oc2c1`, the result in data set [1], in data set [2], in data set [4], in data set [5], in data set [6] and in data set [7] was inactive. The result in [8], in [9], in data set [10], in [11], in data set [12] and in [13] was inactive. The result in data set [15] was inactive. Moreover, the outcome in data set [3] was Active. Also, in data set [14], the inhibition result is “inactive”.

`COc1ccc2c(=O)c3cc(CN4CCN(Cc5ccccc5)CC4)ccc3oc2c1`: the Activity entry in [16], in [18], in data set [19], in [21], in data set [22] and in [23] was “Non-toxic” in each case. In addition, the Activity entry in data set [25], in data set [26], in [27], in data set [28] and in data set [30] was “Non-toxic” each time. Also, the ED50 is 105 mg/kg in data set [17] and more than 250 mg/kg in data set [24]. Moreover, the TD50 in [20] was more than 300 mg/kg. Also, the “Ratio TD50/ED50” value in data set [29] is on record as more than 2.86.

As usually defined, the ED50 is the dose at which the effect has come halfway, by size or by number of responders. In general, TD50 refers to the 50% point of the dose-response relation for the toxic effect studied.
